# pIC50: −log10 of the molar value. The source made the active and inactive calls. The calls are words filed in the database; no cut-off is given here. Residues, ends and D or L forms follow the SMILES beside them. *: point of attachment. X5 = CCCCCCCCCCCCCCCCCCCC(=O)N[C@@H](C*)C(=O)NCCCCCCCCCCCCCCCC; X2 = CCCCCCCCCCCCCCCCCC(=O)N[C@@H](C*)C(=O)NCCCCCCCCCCCCCCCC; X6 = CCCCCCCCCCCCCC(=O)N[C@@H](C*)C(=O)NCCCCCCCCCCCC; X3 = CCCCCCCCCCCCCC(=O)N[C@@H](C*)C(=O)NCCCCCCCCCC; X4 = CCCCCCCCCCCCCC(=O)N[C@@H](C*)C(=O)NCCCCCCCC; X7 = CCCCCCCCCCCCCC(=O)N[C@@H](C*)C(=O)NCCCCCC; Arachidoyl = CCCCCCCCCCCCCCCCCCCC(=O)*; Stearoyl = CCCCCCCCCCCCCCCCCC(=O)*; Myristoyl = CCCCCCCCCCCCCC(=O)*
# Columns and labels:
# Type in all cases: functional, cell-based
# Toll-like receptor 2 [1] = molecular target: T1, Toll-like receptor 2 (Homo sapiens, UniProt O60603); experiment: Inhibition of TLR2-mediated IL-8 secretion in THP-1 cells
# T1 sequence (O60603 whole entry): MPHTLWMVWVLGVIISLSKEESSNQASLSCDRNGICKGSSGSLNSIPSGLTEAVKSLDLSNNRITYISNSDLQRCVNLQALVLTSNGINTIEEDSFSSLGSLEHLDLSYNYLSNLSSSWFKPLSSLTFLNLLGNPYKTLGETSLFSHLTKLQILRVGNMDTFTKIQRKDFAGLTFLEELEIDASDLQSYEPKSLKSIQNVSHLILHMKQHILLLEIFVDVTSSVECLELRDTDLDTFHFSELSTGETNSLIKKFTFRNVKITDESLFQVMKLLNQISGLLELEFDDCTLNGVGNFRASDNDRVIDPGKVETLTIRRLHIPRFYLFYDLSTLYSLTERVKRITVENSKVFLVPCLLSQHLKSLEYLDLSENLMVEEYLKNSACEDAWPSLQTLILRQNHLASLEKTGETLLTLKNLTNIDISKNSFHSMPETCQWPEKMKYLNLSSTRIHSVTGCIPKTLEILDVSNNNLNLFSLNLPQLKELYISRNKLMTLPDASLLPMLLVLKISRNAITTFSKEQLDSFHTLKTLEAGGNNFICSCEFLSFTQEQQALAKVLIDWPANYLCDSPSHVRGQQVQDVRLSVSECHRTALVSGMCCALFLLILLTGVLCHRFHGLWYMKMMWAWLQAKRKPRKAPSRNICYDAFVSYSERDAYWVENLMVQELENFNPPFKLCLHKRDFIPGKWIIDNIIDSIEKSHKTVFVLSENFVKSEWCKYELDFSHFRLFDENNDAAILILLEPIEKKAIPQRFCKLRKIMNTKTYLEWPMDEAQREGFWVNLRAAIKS
# In short: (§1)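 THP-1 cells, 4 × 10⁴ per well in RPMI 1640/10% FCS, were preincubated with peptides (0.78–25 µM, from 10 mM DMSO stocks) for 10 min at 37 °C. Pam3Cys-SK4-OH (50 nM) was then added for 5 h at 37 °C. IL-8 in cell-free supernatants was measured by matched-pair ELISA against DMSO-matched agonist controls. Triplicates, SD shown.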
# THP-1 = experiment: Cytotoxicity against THP1 cells by MTT assay
# In short: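 THP-1 cells (RPMI 1640 with 10% FCS, 37 °C, 5% CO2) were exposed to lipolanthionine peptides plus Pam3Cys-SK4-OH (50 nM) for 5 h. After part of the supernatant was removed for ELISA, MTT (1 mg/mL) was added for 4 h. Formazan was dissolved in 10% SDS in 10 mM HCl. A570 was read relative to untreated control cells.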
# Toll-like receptor 2 [2] = molecular target: T1, Toll-like receptor 2; experiment: Inhibition of TLR2 agonist Pam3Cys-Ser-(Lys)4-OH-mediated IL8 secretion in THP1 cells; parameters: scale not given: the % may be the effect or the level left; settings: for Activity: THP-1; in short: as §1
# Toll-like receptor 2 [3] = molecular target: T1, Toll-like receptor 2; experiment: Inhibition of TLR2 agonist Pam3Cys-Ser-(Lys)4-OH-mediated IL8 secretion in THP1 cells at 25 uM; settings: THP-1
# In short: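 THP-1 cells, 4 × 10⁴ per well, were preincubated for 10 min at 37 °C with peptide at a single 25 µM concentration (from 10 mM DMSO stock), with or without Pam3Cys-SK4-OH (50 nM), then incubated 5 h at 37 °C. IL-8 was measured by ELISA in cell-free supernatants and expressed relative to agonist plus equal-solvent control. Triplicates, SD.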
Compound,Activity (Toll-like receptor 2 [1]),Activity (Toll-like receptor 2 [2]),pIC50 (Toll-like receptor 2 [2]),Activity (Toll-like receptor 2 [3]),Activity (THP-1)
CCCCCCCCCCCCCCCCNC(=O)[C@H](CSC[C@@H](NC(=O)CCCCCCCCCCCCC)C(=O)N[C@@H](CO)C(=O)N[C@@H](CCCCN)C(=O)N[C@@H](CCCCN)C(=O)N[C@@H](CCCCN)C(=O)N[C@@H](CCCCN)C(N)=O)NC(=O)CCCCCCCCCCCCC,Active,,,,inactive
CCCCCCCCCCCCCCCCNC(=O)[C@H](CSC[C@H](NC(=O)CCCCCCC)C(=O)N[C@@H](CO)C(=O)N[C@@H](CCCCN)C(=O)N[C@@H](CCCCN)C(=O)N[C@@H](CCCCN)C(=O)N[C@@H](CCCCN)C(N)=O)NC(=O)CCCCCCC,Active,,,,inactive
CCCCCCCCCCCCCC(=O)N[C@@H](CSC[C@H](NC(=O)CCCCCCCCCCCCC)C(=O)N[C@@H](CO)C(=O)N[C@@H](CCCCN)C(=O)N[C@@H](CCCCN)C(=O)N[C@@H](CCCCN)C(=O)N[C@@H](CCCCN)C(N)=O)C(=O)NCCCCCCCCCC (Myristoyl-C(X3)SKKKK-NH2),Active,,,,inactive
CCCCCCCCCCCCCC(=O)N[C@H](CSC[C@@H](NC(=O)CCCCCCCCCCCCC)C(=O)N[C@@H](CO)C(=O)N[C@@H](CCCCN)C(=O)N[C@@H](CCCCN)C(=O)N[C@@H](CCCCN)C(=O)N[C@@H](CCCCN)C(N)=O)C(=O)O,Active,inactive,,,inactive
CCCCCCCCCCCCCCCCCCCC(=O)N[C@@H](CSC[C@H](NC(=O)CCCCCCCCCCCCCCCCCCC)C(=O)N[C@@H](CO)C(=O)N[C@@H](CCCCN)C(=O)N[C@@H](CCCCN)C(=O)N[C@@H](CCCCN)C(=O)N[C@@H](CCCCN)C(N)=O)C(=O)NCCCCCCCCCCCCCCCC (Arachidoyl-C(X5)SKKKK-NH2),Active,,,,inactive
CCCCCCCCCCCCCCCCNC(=O)[C@@H](CSC[C@@H](NC(=O)CCCCCCCCCCCCC)C(=O)N[C@@H](CO)C(=O)N[C@@H](CCCCN)C(=O)N[C@@H](CCCCN)C(=O)N[C@@H](CCCCN)C(=O)N[C@@H](CCCCN)C(N)=O)NC(=O)CCCCCCCCCCCCC,Active,,,,inactive
CCCCCCCCCCCCCCCC(=O)O [PALMITIC ACID],,68%,5.30,,
CCCCCCCCCCCCCC(=O)N[C@@H](CSC[C@H](NC(=O)CCCCCCCCCCCCC)C(=O)N[C@@H](CO)C(=O)N[C@@H](CCCCN)C(=O)N[C@@H](CCCCN)C(=O)N[C@@H](CCCCN)C(=O)N[C@@H](CCCCN)C(N)=O)C(=O)NCCCCCCCC (Myristoyl-C(X4)SKKKK-NH2),Active,,,,inactive
CCCCCCCCCCCCCC(=O)N[C@@H](CSC[C@H](NC(=O)CCCCCCCCCCCCC)C(=O)N[C@@H](CO)C(=O)N[C@@H](CCCCN)C(=O)N[C@@H](CCCCN)C(=O)N[C@@H](CCCCN)C(=O)N[C@@H](CCCCN)C(N)=O)C(=O)O,Active,inactive,,,inactive
CCCCCCCCCCCCCCCCNC(=O)[C@H](CSC[C@H](NC(=O)CCCCCCCCCCC)C(=O)N[C@@H](CO)C(=O)N[C@@H](CCCCN)C(=O)N[C@@H](CCCCN)C(=O)N[C@@H](CCCCN)C(=O)N[C@@H](CCCCN)C(N)=O)NC(=O)CCCCCCCCCCC,Active,,,Active,inactive
CCCCCCCCCCCCCCCCNC(=O)[C@H](CSC[C@H](NC(=O)CCCCCCCCCCCCCCC)C(=O)N[C@@H](CO)C(=O)N[C@@H](CCCCN)C(=O)N[C@@H](CCCCN)C(=O)N[C@@H](CCCCN)C(=O)N[C@@H](CCCCN)C(N)=O)NC(=O)CCCCCCCCCCCCCCC,Active,,,Active,inactive
CCCCCCCCCCCCCCCCNC(=O)[C@@H](CSC[C@H](NC(=O)CCCCCCCCCCCCC)C(=O)N[C@@H](CO)C(=O)N[C@@H](CCCCN)C(=O)N[C@@H](CCCCN)C(=O)N[C@@H](CCCCN)C(=O)N[C@@H](CCCCN)C(N)=O)NC(=O)CCCCCCCCCCCCC,Active,,,,inactive
CCCCCCCCCCCCCC(=O)N[C@@H](CSC[C@H](NC(=O)CCCCCCCCCCCCC)C(=O)N[C@@H](CO)C(=O)N[C@@H](CCCCN)C(=O)N[C@@H](CCCCN)C(=O)N[C@@H](CCCCN)C(=O)N[C@@H](CCCCN)C(N)=O)C(=O)NCCCCCC (Myristoyl-C(X7)SKKKK-NH2),,,,,inactive

# The next lines start with results.
Activity (Toll-like receptor 2 [1]),Activity (Toll-like receptor 2 [2]),pIC50 (Toll-like receptor 2 [2]),Activity (Toll-like receptor 2 [3]),Compound,Activity (THP-1)
Active,,,,CCCCCCCCCCCCCCCCCCNC(=O)[C@H](CSC[C@H](NC(=O)CCCCCCCCCCCCC)C(=O)N[C@@H](CO)C(=O)N[C@@H](CCCCN)C(=O)N[C@@H](CCCCN)C(=O)N[C@@H](CCCCN)C(=O)N[C@@H](CCCCN)C(N)=O)NC(=O)CCCCCCCCCCCCC,inactive
Active,,,,CCCCCCCCCCCCCCCCCC(=O)N[C@@H](CSC[C@H](NC(=O)CCCCCCCCCCCCCCCCC)C(=O)N[C@@H](CO)C(=O)N[C@@H](CCCCN)C(=O)N[C@@H](CCCCN)C(=O)N[C@@H](CCCCN)C(=O)N[C@@H](CCCCN)C(N)=O)C(=O)NCCCCCCCCCCCCCCCC (Stearoyl-C(X2)SKKKK-NH2),inactive
Active,inactive,,,CCCCCCCCCCCCCC(=O)N[C@@H](CSC[C@@H](NC(=O)CCCCCCCCCCCCC)C(=O)O)C(=O)N[C@@H](CO)C(=O)N[C@@H](CCCCN)C(=O)N[C@@H](CCCCN)C(=O)N[C@@H](CCCCN)C(=O)N[C@@H](CCCCN)C(N)=O,inactive
Active,,,,CCCCCCCCCCCCCCCCNC(=O)[C@H](CSC[C@H](NC(=O)CCCCCCCCC)C(=O)N[C@@H](CO)C(=O)N[C@@H](CCCCN)C(=O)N[C@@H](CCCCN)C(=O)N[C@@H](CCCCN)C(=O)N[C@@H](CCCCN)C(N)=O)NC(=O)CCCCCCCCC,inactive
Active,,,,CCCCCCCCCCCCCCCCNC(=O)[C@H](C[S+]([O-])C[C@H](NC(=O)CCCCCCCCCCCCCCC)C(=O)N[C@@H](CO)C(=O)N[C@@H](CCCCN)C(=O)N[C@@H](CCCCN)C(=O)N[C@@H](CCCCN)C(=O)N[C@@H](CCCCN)C(N)=O)NC(=O)CCCCCCCCCCCCCCC (some centres undefined),inactive
Active,,,Active,CCCCCCCCCCCCCCCCNC(=O)[C@H](CSC[C@H](NC(=O)CCCCCCCCCCCCC)C(=O)N[C@@H](CO)C(=O)N[C@@H](CCCCN)C(=O)N[C@@H](CCCCN)C(=O)N[C@@H](CCCCN)C(=O)N[C@@H](CCCCN)C(N)=O)NC(=O)CCCCCCCCCCCCC,inactive
Active,,,,CCCCCCCCCCCCCCNC(=O)[C@H](CSC[C@H](NC(=O)CCCCCCCCCCCCC)C(=O)N[C@@H](CO)C(=O)N[C@@H](CCCCN)C(=O)N[C@@H](CCCCN)C(=O)N[C@@H](CCCCN)C(=O)N[C@@H](CCCCN)C(N)=O)NC(=O)CCCCCCCCCCCCC,inactive
Active,,,,CCCCCCCCCCCCCC(=O)N[C@@H](CSC[C@H](NC(=O)CCCCCCCCCCCCC)C(=O)N[C@@H](CO)C(=O)N[C@@H](CCCCN)C(=O)N[C@@H](CCCCN)C(=O)N[C@@H](CCCCN)C(=O)N[C@@H](CCCCN)C(N)=O)C(=O)NCCCCCCCCCCCC (Myristoyl-C(X6)SKKKK-NH2),inactive
Active,,,,CCCCCCCCCCCCCCCCNC(=O)[C@H](CS(=O)(=O)C[C@H](NC(=O)CCCCCCCCCCCCCCC)C(=O)N[C@@H](CO)C(=O)N[C@@H](CCCCN)C(=O)N[C@@H](CCCCN)C(=O)N[C@@H](CCCCN)C(=O)N[C@@H](CCCCN)C(N)=O)NC(=O)CCCCCCCCCCCCCCC,inactive
Active,inactive,,,CCCCCCCCCCCCCC(=O)N[C@@H](CSC[C@@H](NC(=O)CCCCCCCCCCCCC)C(=O)N[C@@H](CO)C(=O)N[C@@H](CCCCN)C(=O)N[C@@H](CCCCN)C(=O)N[C@@H](CCCCN)C(=O)N[C@@H](CCCCN)C(N)=O)C(=O)O,inactive
Active,,,,CCCCCCCCCCCCCCCCNC(=O)[C@H](CSC[C@H](NC(=O)CCCCC)C(=O)N[C@@H](CO)C(=O)N[C@@H](CCCCN)C(=O)N[C@@H](CCCCN)C(=O)N[C@@H](CCCCN)C(=O)N[C@@H](CCCCN)C(N)=O)NC(=O)CCCCC,inactive

# Source: ChEMBL document CHEMBL1139026, “Lipolanthionine peptides act as inhibitors of TLR2-mediated IL-8 secretion. Synthesis and structure-activity relationships” (J Med Chem, 2006)
